Key:
Rattus norvegicus [1] = test: In vivo triglyceride lowering activity when dosed at 0.03 % of the diet; assay type: functional
Outline: (§1)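 Normal rats were dosed in the diet. Serum sterol and triglyceride levels were measured and expressed as the mean percent of control values. Significance versus control was reported at p < 0.05, 0.01 and 0.001.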

Rattus norvegicus [2] = test: In vivo sterol lowering activity when dosed as 0.01 % of the diet; assay type: functional; outline: as §1
Rattus norvegicus [3] = test: In vivo sterol lowering activity when dosed as 0.03 % of the diet; assay type: functional; outline: as §1
Rattus norvegicus [4] = test: In vivo sterol lowering activity at dose of 0.10 % of the diet; assay type: functional; outline: as §1
Rattus norvegicus [5] = test: In vivo triglyceride lowering activity when dosed as 0.01 % of the diet; assay type: functional; outline: as §1
Rattus norvegicus [6] = test: In vivo triglyceride lowering activity dosed at 0.10 % of the diet.; assay type: functional; outline: as §1
[7] = target: T1, Sterol O-acyltransferase 1 (Rattus norvegicus) (UniProt O70536); test: In vitro inhibition of acyl coenzyme A:cholesterol acyltransferase; parameters: concentration or dose not given beside the values; details: concentration not given here
T1 sequence (whole entry): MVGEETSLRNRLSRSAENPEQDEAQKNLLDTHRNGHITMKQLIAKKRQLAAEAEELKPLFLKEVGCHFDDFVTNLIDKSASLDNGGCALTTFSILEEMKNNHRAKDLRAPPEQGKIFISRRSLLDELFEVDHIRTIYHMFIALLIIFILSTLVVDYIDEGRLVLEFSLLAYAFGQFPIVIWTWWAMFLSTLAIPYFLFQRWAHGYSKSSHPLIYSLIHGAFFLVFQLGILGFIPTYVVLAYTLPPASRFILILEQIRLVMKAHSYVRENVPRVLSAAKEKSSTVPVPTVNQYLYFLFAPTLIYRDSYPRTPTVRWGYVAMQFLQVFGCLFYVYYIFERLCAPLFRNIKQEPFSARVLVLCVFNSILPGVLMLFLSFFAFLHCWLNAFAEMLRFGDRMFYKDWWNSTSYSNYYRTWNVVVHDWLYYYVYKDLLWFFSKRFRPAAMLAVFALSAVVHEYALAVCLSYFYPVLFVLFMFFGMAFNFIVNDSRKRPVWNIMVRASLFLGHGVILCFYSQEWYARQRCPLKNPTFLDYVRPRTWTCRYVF
Outline: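 Enzyme fatty acyl-CoA:cholesterol acyltransferase (ACAT), assayed in vitro at a single drug concentration of 5.2 μg/mL. The value is the mean percent inhibition of enzyme activity.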

| inhibition [7] | Compound | serum triglyceride level, percent of control (Rattus norvegicus [1]) | serum sterol level, % of control (Rattus norvegicus [2]) | serum sterol level, percent of control (Rattus norvegicus [3]) | serum sterol level, percent of control (Rattus norvegicus [4]) | serum triglyceride level, percent of control (Rattus norvegicus [5]) | serum triglyceride, percent of control (Rattus norvegicus [6]) |
| --- | --- | --- | --- | --- | --- | --- | --- |
| – | CCCCCCCCCCCCCCCCN(CC)c1ccc(C(=O)O)cc1 | <63% | <74% | <60% | <86% | <78% | 98% |
| < 40% | C=CCOC(=O)c1ccc(NCCCCCCCCCCCCCCCC)cc1 | <60% | 94% | 103% | <81% | – | <70% |
| – | CCCCCCCCCCCCCCCCNc1ccc(C(=O)O)cc1 [CETABEN] | <45% | <72% | <71% | <54% | <71% | <31% |
| – | CCCCCCCCCCCCCCCCNc1ccc(C(=O)OCCN(C)C)cc1.Cl | 73% | 99% | <92% | 92% | 77% | <59% |
| – | CCCCCCCCCCCCCCCCN(C(C)=O)c1ccc(C(=O)O)cc1 | 107% | 105% | 105% | 103% | 109% | 121% |
| – | CCCCCCCCCCCCCCCCNc1ccc(C(=O)NS(=O)(=O)c2ccc(C)cc2)cc1 | <35% | 89% | <56% | <61% | <86% | <40% |
| – | CCCCCCCCCCCCCCCCNc1ccc(CO)cc1 | 117% | 98% | 95% | 95% | 110% | 91% |
| – | CCCCCCCCCCCCCCCCN(CC(=O)O)c1ccc(C(=O)O)cc1 | 100% | 105% | 109% | 93% | 105% | 99% |
| – | CCCCCCCCCCCCCCCCN(CCCCCCCCCCCCCCCC)c1ccc(C(=O)O)c2ccccc12 | 99% | 111% | 109% | 101% | 100% | 112% |
| – | CCCCCCCCCCCCCCN(C(C)=O)c1ccc(C(=O)O)cc1 | 80% | 95% | <80% | 91% | 98% | 96% |
| – | CCCCCCCCCCCCCCCCN(C)c1ccc(C(=O)O)cc1 | <66% | 85% | 92% | 85% | <81% | 56% |
| – | CCCCCCCCCCCCCCCCNCc1ccc(C(=O)O)cc1 | 91% | 97% | <89% | <88% | 86% | 96% |
| – | CCCCCCCCCCCCCCN(C)c1ccc(C(=O)O)cc1 | 92% | 97% | 94% | 97% | 82% | 103% |
| – | CCCCCCCCCCCCCCCCN(C(C)=O)c1ccc(COC(C)=O)cc1 | <71% | 97% | 93% | 95% | <70% | 80% |
